In ChEMBL document CHEMBL3392986, “Hydroxamic acids block replication of hepatitis C virus” (J Med Chem, 2015):

Legend:
[1] = Therapeutic index, ratio of CC50 for human HuH7 cells to EC50 for HCV genotype 1b infected in human Huh7 cells
Hepatitis C virus [2] = test: Antiviral activity against HCV genotype 1b infected in human Huh7 cells after 3 days by luciferase reporter gene assay; type: functional, cell-based, Hepacivirus hominis; conditions: Huh-7, 72 h
[3] = Cytotoxicity against human HuH7 cells assessed as inhibition of cell viability after 3 days by CellTiter 96 assay
[4] = Cytotoxicity against human HuH7 cells assessed as inhibition of cell viability at 1 uM after 3 days by CellTiter 96 assay; type: cell-based, Huh-7; conditions: read-out: INH
How it was run: (§1)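 Replicon cells plated at 6 X 10^3 per well and treated the next day with compound in DMSO, DMSO alone or nothing for three days at 37 °C/5% CO2. Viability measured by CellTiter 96 AQueous One, absorbance 450 nm. Percent inhibition is the average of triplicate wells.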

Hepatitis C virus [5] = test: Antiviral activity against HCV genotype 1b infected in human Huh7 cells at 1 uM after 3 days by luciferase reporter gene assay; type: functional, Hepacivirus hominis; conditions: Huh-7, 72 h
How it was run: (§2)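 Subgenomic luciferase replicon cells seeded at 6 X 10^3 per well. Next day, medium containing compound in DMSO, or DMSO alone, was added. After three days, luciferase read with ViViRen live-cell substrate. Percent inhibition is the triplicate average; 2mA served as control in single-dose runs.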

[6] = Cytotoxicity against human HuH7 cells assessed as inhibition of cell viability at 10 uM after 3 days by CellTiter 96 assay; type: cell-based, Huh-7; conditions: read-out: INH; how it was run: as §1
Hepatitis C virus [7] = test: Antiviral activity against HCV genotype 1b infected in human Huh7 cells at 10 uM after 3 days by luciferase reporter gene assay; type: functional, Hepacivirus hominis; conditions: Huh-7, 72 h; how it was run: as §2
Hepatitis C virus [8] = test: Antiviral activity against HCV genotype 1b infected in human Huh7 cells assessed as reduction in viral RNA level at 2 uM after 3 days by RT-qPCR; type: functional, Hepacivirus hominis, Huh-7; set-up: scale not given: the % may be the effect or the level left
How it was run: (§3)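 Replicon-bearing Huh7 cells, 6 X 10^3 per well, exposed to compound in DMSO or DMSO alone for three days at 37 °C/5% CO2. Replicon RNA quantified by TaqMan Cells-to-CT RT-qPCR with NS5B primers/probe, using GAPDH in parallel wells as reference. Level relative to DMSO-treated cells calculated as 2-∆∆CT. Triplicate wells.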

Hepatitis C virus [9] = test: Antiviral activity against HCV genotype 1b infected in human Huh7 cells assessed as reduction in viral RNA level at 0.5 uM after 3 days by RT-qPCR; type: functional, Hepacivirus hominis, Huh-7; set-up: scale not given: the % may be the effect or the level left; conditions: in the assay text read “2 uM” for “0.5 uM”; how it was run: as §3

SMILES	selectivity ratio ([1]; HuH7 cells)	EC50 (Hepatitis C virus [2]) [µM]	CC50 at 72 h [3] [µM]	cytotoxicity at 72 h, 10 µM [6] [%]	inhibition at 10 µM (Hepatitis C virus [7]) [%]	also measured
O=C(NO)c1cc2ccccc2o1	30	1.8	54	–	–	–
N#Cc1ccc(/C=C/C(=O)NO)cc1	–	–	–	18	99	cytotoxicity at 72 h, 1 µM [4]: 16%; inhibition at 1 µM (Hepatitis C virus [5]): 45%
O=C(/C=C/c1ccncc1)NO	–	–	–	0	20	–
COC(=O)c1sc2ccccc2c1S(=O)(=O)c1ccccc1	–	–	–	0	5	–
O=C(/C=C/c1ccccc1C(F)(F)F)NO	–	–	–	5	40	–
Cc1ccc(/C=C/C(=O)NO)cc1	–	–	–	0	15	–
O=C(/C=C/c1ccccc1)NO	–	0.86	39	–	–	selectivity ratio ([1]; huh-7): 45
O=C(O)/C=C/c1ccc(C(F)(F)F)cc1	–	–	–	0	19	–
CS(=O)(=O)c1ccc(/C=C/C(=O)NO)cc1	–	–	–	0	93	cytotoxicity at 72 h, 1 µM [4]: 0%; inhibition at 1 µM (Hepatitis C virus [5]): 30%
O=C(O)c1sc2ccccc2c1S(=O)(=O)c1ccccc1	–	–	–	2	19	–
O=C(/C=C/c1ccc(C(F)(F)F)nc1)NO	48	0.4	19	–	–	–
O=C(NO)c1cn(Cc2ccccc2)c2ccccc12	–	–	–	92	99	–
O=C(/C=C/c1ccc(C(F)(F)F)cc1)NO	178	0.14	25	–	–	–
O=C(/C=C/c1cccc(C(F)(F)F)c1)NO	–	–	–	6	43	–
O=C(NO)c1cc2ccc(C(F)(F)F)cc2s1	–	–	–	13	83	cytotoxicity at 72 h, 1 µM [4]: 4%; inhibition at 1 µM (Hepatitis C virus [5]): 0%
O=C(/C=C/c1cccc(S(=O)(=O)Nc2ccccc2)c1)NO [BELINOSTAT]	–	0.12	0.68	–	–	selectivity ratio ([1]; huh-7): 6
O=C(/C=C/c1ccc(C(F)(F)F)cn1)NO	34	0.38	13	–	–	–
O=C(/C=C/c1ccc([N+](=O)[O-])cc1)NO	64	0.45	29	–	–	–
O=C(NO)c1cc2cc(C(F)(F)F)ccc2s1	–	–	–	0	94	cytotoxicity at 72 h, 1 µM [4]: 10%; inhibition at 1 µM (Hepatitis C virus [5]): 16%
O=C(NO)c1sc2ccccc2c1[S+]([O-])c1ccccc1 (stereo unspecified)	> 36	1.4	> 50	–	–	–
O=C(NO)c1cc2ccccc2s1	28	1	28	–	–	–
NC(=O)/C=C/c1ccc(C(F)(F)F)cc1	–	–	–	1	6	–
Nc1ccccc1NC(=O)/C=C/c1ccc(C(F)(F)F)cc1	–	–	–	82	94	–
Nc1ccccc1NC(=O)c1ccc(CNC(=O)OCc2cccnc2)cc1 [ENTINOSTAT]	–	1.4	5.1	–	–	selectivity ratio ([1]; huh-7): 4
COc1ccc(/C=C/C(=O)NO)cc1	–	–	–	0	15	–
O=C(/C=C/c1ccccn1)NO	–	–	–	1	58	–

SMILES	selectivity ratio ([1]; HuH7 cells)	EC50 (Hepatitis C virus [2]) [µM]	CC50 at 72 h [3] [µM]	cytotoxicity at 72 h, 10 µM [6] [%]	inhibition at 10 µM (Hepatitis C virus [7]) [%]	also measured
O=C(C=C(c1ccccc1)c1ccccc1)NO	–	–	–	4	64	–
O=C(NO)c1cn(-c2ccccc2)c2ccccc12	–	–	–	–	11	–
O=C(/C=C/c1cccnc1)NO	–	–	–	2	40	–
O=C(NO)c1ccc(C(F)(F)F)cc1	> 18	5.4	> 100	–	–	–
O=C(/C=C/c1c(F)cc(C(F)(F)F)cc1F)NO	22	0.54	12	–	–	–
O=C(NO)c1cc2ccccc2n1-c1ccccc1	–	–	–	15	41	–
C/C(=C\C(=O)NO)c1ccccc1	18	3.2	59	–	–	–
O=C(NO)c1c[nH]c2ccccc12	–	–	–	–	0	–
O=C(/C=C/c1ccc(Cl)cc1)NO	> 8	6	> 50	–	–	–
O=C(/C=C/c1ccc(Cl)cc1Cl)NO [CINNAMIC ACID HYDROXAMATE]	104	0.078	8.1	–	–	–
COC(=O)/C=C/c1ccc(C(F)(F)F)cc1	–	–	–	1	0	–
O=C(/C=C/c1ccc(C(F)(F)F)cc1Cl)NO	14	1.1	15	–	–	–
Cc1[nH]c2ccccc2c1CCNCc1ccc(/C=C/C(=O)NO)cc1 [PANOBINOSTAT]	–	–	0.0035	–	–	–
COc1cc(NC(=O)CCCCCCC(=O)NO)ccc1-c1cnco1	12	0.21	2.6	–	–	–
CN1CCc2c(c3ccccc3n2Cc2ccc(C(=O)NO)cc2)C1 [TUBASTATIN A]	–	–	–	70	97	–
O=C(NO)c1cc2ccc([N+](=O)[O-])cc2s1	15	3.7	54	–	–	–
O=C(NCC1(c2nc(-c3ccccc3)cs2)CCOCC1)c1cccc(-c2noc(C(F)(F)F)n2)c1	–	–	–	21	22	–
O=C(NO)c1sc2ccccc2c1Sc1ccccc1	–	–	–	4	8	–
O=C(/C=C/c1ccc(C(F)(F)F)cc1F)NO	117	0.12	14	–	–	–
O=C(CCc1ccc(C(F)(F)F)cc1)NO	–	–	–	0	35	–
O=C(NO)c1cc2ccccc2n1Cc1ccccc1	–	–	–	28	82	–
COc1ccc(Cn2ccc3ccc(C(=O)NO)cc32)cc1	6	1.8	11	–	–	–
O=C(NO)c1cc2ccccc2[nH]1	–	–	–	7	45	–
O=C(NO)c1cc2cc([N+](=O)[O-])ccc2s1	14	2.4	34	–	–	–
O=C(NO)c1cc2cc(Cl)ccc2s1	39	0.69	27	–	–	Activity (Hepatitis C virus [8]): 75%; Activity (Hepatitis C virus [9]): 75%
